Converted amounts (≈) assume the structure as drawn.
What was measured:
Klebsiella pneumoniae [1] = assay: Inhibitory concentration of compound was tested against gram negative Klebsiella pneumoniae.; format: functional
Outline: (§1)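 MIC by agar dilution on sensitivity test agar with serial twofold antibiotic dilutions. The inoculum was an overnight tryptose broth culture diluted to about 10⁶ cells/mL. Plates were incubated at 37 °C for 18-20 h. MIC was the lowest concentration inhibiting visible growth.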

[2] = biological target: Beta-lactamase (Enterobacter cloacae) (UniProt P05364); assay: Hydrolysis rate by the beta-lactamase from Enterobacter cloacae 214 relative to cephaloridine (100);c= Hydrolysis was not detected
Outline: (§2)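 Cells were grown statically in nutrient phosphate broth for 16 h at 37 °C and disrupted ultrasonically. β-lactamase was partially purified on CM-Sephadex C-50. Substrate (100 μM final) was hydrolysed in 0.1 M potassium phosphate pH 7.0 at 30 °C, with the enzyme diluted in buffer containing 0.001% gelatin. Rate came from the slope of UV optical density decrease and was expressed relative to cephaloridine = 100.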

[3] = biological target: T1, Beta-lactamase (Klebsiella oxytoca) (UniProt Q8RT60); assay: Hydrolysis rate by beta-lactamase of Klebsiella sp. 363 relative to cephaloridine (100)
T1 sequence (whole entry): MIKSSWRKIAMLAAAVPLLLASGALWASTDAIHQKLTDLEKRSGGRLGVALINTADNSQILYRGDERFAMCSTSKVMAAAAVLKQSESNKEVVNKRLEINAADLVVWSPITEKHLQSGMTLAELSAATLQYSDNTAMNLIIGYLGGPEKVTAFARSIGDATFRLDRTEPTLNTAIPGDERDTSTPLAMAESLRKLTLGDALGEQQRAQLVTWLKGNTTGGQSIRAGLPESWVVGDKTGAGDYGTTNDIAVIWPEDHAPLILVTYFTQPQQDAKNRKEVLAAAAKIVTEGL
Outline: (§3)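 Constitutive producers were grown statically in nutrient phosphate broth at 37 °C for 16 h, then sonicated. Enzyme was partially purified on DEAE-Sephadex A-25 (phosphate gradient, 0.01 M pH 8.0 to 0.5 M pH 6.2). Assay conditions: 0.1 M potassium phosphate pH 7.0, 30 °C, 0.001% gelatin in enzyme diluent, 100 μM final substrate. Hydrolysis rate was taken from the slope of UV absorbance decrease, with cephaloridine set to 100.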

Escherichia coli [4] = assay: Inhibitory concentration of compound was tested against gram negative Escherichia coli H organism.; format: functional; outline: as §1
[5] = test system: Beta-lactamase (Proteus vulgaris); assay: Hydrolysis rate by the beta-lactamase from Proteus vulgaris 31 relative to cephaloridine.
Klebsiella pneumoniae [6] = assay: (§4) Inhibitory concentration of compound was tested against gram negative Klebsiella sp 363.; format: functional; outline: as §1
Proteus mirabilis = assay: Inhibitory concentration of compound was tested against gram negative Proteus mirabilis PR-4.; format: functional; outline: as §1
[7] = biological target: Beta-lactamase (Escherichia coli K-12) (UniProt P00811); assay: Hydrolysis rate by the beta-lactamase from Escherichia coli 6 relative to cephaloridine (100);c= Hydrolysis was not detected; outline: as §2
Escherichia coli [8] = assay: Inhibitory concentration of compound was tested against gram negative Escherichia coli 73.; format: functional; outline: as §1
Escherichia coli [9] = assay: Inhibitory concentration of compound was tested against gram negative Escherichia coli NIH JC-2.; format: functional; outline: as §1
[10] = biological target: Beta-lactamase TEM (Escherichia coli) (UniProt P62593); assay: Hydrolysis rate by the beta-lactamase from Escherichia coli W3110 RTEM relative to cephaloridine.; outline: as §3
[11] = biological target: Beta-lactamase (Escherichia coli K-12) (UniProt P00811); assay: Hydrolysis rate by the beta-lactamase from Escherichia coli 6 relative to cephaloridine.; outline: as §2
[12] = test system: Beta-lactamase (Proteus vulgaris); assay: Hydrolysis rate by the beta-lactamase from Proteus vulgaris 31 relative to cephaloridine (100)
[13] = test system: Beta-lactamase (Enterobacter cloacae); assay: Hydrolysis rate by the beta-lactamase from Enterobacter cloacae 214 relative to cephaloridine (100)
[14] = test system: Beta-lactamase (Klebsiella sp.); assay: Hydrolysis rate by the beta-lactamase from Klebsiella sp. 363 relative to cephaloridine (100)
[15] = biological target: Beta-lactamase (Escherichia coli K-12) (UniProt P00811); assay: Hydrolysis rate by the beta-lactamase from Escherichia coli 6 relative to cephaloridine (100); c= Hydrolysis was not detected; outline: as §2
[16] = biological target: Beta-lactamase (Enterobacter cloacae) (UniProt P05364); assay: Hydrolysis rate by the beta-lactamase from Enterobacter cloacae 214 relative to cephaloridine (100); c= Hydrolysis was not detected; outline: as §2
Klebsiella = assay: as §4; format: functional; outline: as §1

Beta-lactamase (Escherichia coli K-12), sequence (P00811 whole entry): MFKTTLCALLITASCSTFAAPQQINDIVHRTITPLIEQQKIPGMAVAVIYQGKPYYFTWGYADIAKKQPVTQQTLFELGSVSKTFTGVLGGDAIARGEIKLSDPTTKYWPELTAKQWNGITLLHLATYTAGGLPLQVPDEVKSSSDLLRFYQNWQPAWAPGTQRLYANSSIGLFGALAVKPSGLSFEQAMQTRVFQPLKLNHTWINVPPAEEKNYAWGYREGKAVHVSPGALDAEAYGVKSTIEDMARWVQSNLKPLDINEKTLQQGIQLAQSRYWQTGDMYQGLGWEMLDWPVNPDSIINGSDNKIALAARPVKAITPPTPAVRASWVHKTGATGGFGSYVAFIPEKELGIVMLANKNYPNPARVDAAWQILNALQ
Beta-lactamase TEM (Escherichia coli), sequence (P62593 whole entry): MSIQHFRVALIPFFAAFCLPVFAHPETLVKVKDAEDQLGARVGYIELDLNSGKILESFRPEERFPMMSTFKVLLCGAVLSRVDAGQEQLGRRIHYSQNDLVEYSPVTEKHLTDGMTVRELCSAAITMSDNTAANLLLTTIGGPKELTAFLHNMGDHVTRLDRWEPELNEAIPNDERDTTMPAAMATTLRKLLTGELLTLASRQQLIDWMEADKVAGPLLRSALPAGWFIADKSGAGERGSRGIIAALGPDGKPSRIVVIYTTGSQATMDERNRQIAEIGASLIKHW
Beta-lactamase (Enterobacter cloacae) (UniProt P05364), sequence (P05364 21-381 limits assumed): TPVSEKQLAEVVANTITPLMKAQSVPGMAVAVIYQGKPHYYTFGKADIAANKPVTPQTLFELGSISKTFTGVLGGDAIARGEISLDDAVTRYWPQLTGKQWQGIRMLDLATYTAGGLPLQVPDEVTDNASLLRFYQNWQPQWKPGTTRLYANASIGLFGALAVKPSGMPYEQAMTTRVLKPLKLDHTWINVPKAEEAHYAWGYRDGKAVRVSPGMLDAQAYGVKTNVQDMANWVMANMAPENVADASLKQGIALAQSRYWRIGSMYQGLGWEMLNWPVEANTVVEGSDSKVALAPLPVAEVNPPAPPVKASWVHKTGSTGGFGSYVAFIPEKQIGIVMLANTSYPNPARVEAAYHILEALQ

Row | SMILES | MIC (Klebsiella pneumoniae [1]) [µg/mL] | Relative hydrolysis rate [2] | Relative hydrolysis rate [3] | MIC (Escherichia coli [4]) [µg/mL] | Relative hydrolysis rate [5] | MIC (Klebsiella pneumoniae [6]) [µg/mL] | MIC (Proteus mirabilis) [µg/mL] | Relative hydrolysis rate [7] | MIC (Escherichia coli [8]) [µg/mL] | MIC (Escherichia coli [9]) [µg/mL] | Relative hydrolysis rate [10] | Relative hydrolysis rate [11] | Relative hydrolysis rate [12] | Relative hydrolysis rate [13] | Relative hydrolysis rate [14] | Relative hydrolysis rate [15] | Relative hydrolysis rate [16] | MIC (Klebsiella) [µg/mL]
1 | Cn1nnnc1SCC1=C(C(=O)O)N2C(=O)C(NC(=O)C(C(=O)O)c3ccc(O)cc3)C2SC1 (stereo not drawn) | 3.13 (≈ 6.18 µM) | Hydrolysis not detected | 6.3 | 3.13 (≈ 6.18 µM) | 20 | 50 (≈ 98.7 µM) | 3.13 (≈ 6.18 µM) | Hydrolysis not detected | 50 (≈ 98.7 µM) | 3.13 (≈ 6.18 µM) | 0.96 |  |  |  |  |  |  | 
2 | Cn1nnnc1SCC1=C(C(=O)O)N2C(=O)C(NC(=O)Cc3csc(N)n3)C2SC1 (stereo not drawn) | 0.1 (≈ 0.213 µM) |  | 4.1 | 0.05 (≈ 0.107 µM) | 250 | 6.25 (≈ 13.3 µM) | 0.1 (≈ 0.213 µM) |  | 1.56 (≈ 3.33 µM) | 0.1 (≈ 0.213 µM) | 17 | 120 |  |  |  |  |  | 
3 | CC1=C(C(=O)O)N2C(=O)C(NC(=O)C(N)c3ccccc3)C2OC1 (stereo not drawn) |  |  |  |  |  |  |  |  |  |  | 12 | 260 | 330 | 95 | 9.6 |  |  | 
4 | CC1=C(C(=O)O)N2C(=O)[C@@H](NC(=O)[C@H](N)c3ccccc3)[C@H]2SC1 |  |  |  |  |  |  |  |  |  |  | 0.75 | 57 |  |  |  |  |  | 
5 | Cn1nnnc1SCC1=C(C(=O)O)N2C(=O)C(NC(=O)C(C(=O)O)c3ccc(O)cc3)C2OC1 (stereo not drawn) | 0.2 (≈ 0.408 µM) |  | 80 | 0.2 (≈ 0.408 µM) | 86 | 100 (≈ 204 µM) | 0.39 (≈ 0.795 µM) |  | 50 (≈ 102 µM) | 0.2 (≈ 0.408 µM) | 19 |  |  |  |  | Hydrolysis not detected | Hydrolysis not detected | 
6 | Cc1nnc(SCC2=C(C(=O)O)N3C(=O)C(NC(=O)Cn4cnnn4)C3SC2)s1 (stereo not drawn) |  |  |  | 1.56 (≈ 3.43 µM) |  |  |  |  | 25 (≈ 55 µM) | 1.56 (≈ 3.43 µM) |  |  |  |  |  |  |  | > 100
7 | Cn1nnnc1SCC1=C(C(=O)O)N2C(=O)C(NC(=O)Cc3ccc(O)cc3)C2OC1 (stereo not drawn) | 0.78 (≈ 1.75 µM) |  | 630 | 0.39 (≈ 0.874 µM) | 710 | > 100 | 0.39 (≈ 0.874 µM) |  | > 100 | 0.78 (≈ 1.75 µM) | 560 | 1200 |  |  |  |  |  | 
8 | Cn1nnnc1SCC1=C(C(=O)O)N2C(=O)C(NC(=O)/C(=N\O)c3ccc(NS(C)(=O)=O)cc3)C2OC1 (stereo not drawn) | 0.78 (≈ 1.41 µM) |  | 350 | 0.78 (≈ 1.41 µM) | 330 | > 100 | 1.56 (≈ 2.82 µM) |  | > 100 | 0.78 (≈ 1.41 µM) | 290 | 5.5 |  |  |  |  |  | 
9 | CCN1CCN(C(=O)NC(C(=O)NC2C(=O)N3C(C(=O)O)=C(CSc4nnnn4C)CSC23)c2ccc(OC(N)=O)cc2)C(=O)C1=O (stereo not drawn) | 0.05 (≈ 0.0726 µM) |  | 3.1 | ≤ 0.013 | 16 | > 100 | 1.56 (≈ 2.27 µM) |  | 12.5 (≈ 18.2 µM) | 0.1 (≈ 0.145 µM) | 59 | 5.1 |  |  |  |  |  | 

Reference: ChEMBL document CHEMBL1121719, “1-Oxacephalosporins: enhancement of beta-lactam reactivity and antibacterial activity” (1981)
